This is a sample that favours compounds with a hit; in the whole collection about 11% have one here.
D1 allo mod: D1 CRE-luciferase signal change, two-sided – cell-based, HEK293 D1, dopamine EC30, D1 allosteric modulator project, primary screen; D(1A) dopamine receptor (Homo sapiens), P21728; dopamine EC30 potentiation; actives deviate in either direction; B-score at 10 µM; 58,000 compounds, 5.9% hits;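 active = luminescence count or its row- and column-corrected plate score outside the 99.7% band of the plate's sample wells, on either side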
SF-1 act: activators of human SF-1, primary screen, cell-based, CHO-K1, Gal4-SF-1 LBD, luciferase luminescence | activation, % at 10 µM | 65,000 compounds, 1.9% hits | CHO-K1 Gal4-SF-1 LBD luciferase reporter; % increase over DMSO SF-1-specific signal;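 active = activation above the mean activation of all tested compounds plus 3 SD, cut at about 50% in these data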
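Assay system: CHO-K1 cells co-transfected with Gal4 DBD–human SF-1 LBD, 5xGal4 luciferase reporter; doses: 10 µM only; incubation: 20 h compound exposure at 37 °C after 1 h cell settling; signal: luciferase light emission; evaluation: percent activation versus DMSO; repeats: one test per compound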
Htt clearance: clearance of mutant huntingtin inclusions, primary screen, imaging, HeLa Exon1htt(103Q)mCFP, confocal imaging | aggregate imaging; zero = plate's median compound well | inhibition, % at 1.5 µM | 47,000 compounds, 0.42% hits | AID 853, 2007;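 active = inhibition of aggregate fluorescence above about 70%, also judged a hit by eye on the cell image, limit read from the data, passing the limit was not always enough; inconclusive = no rule stated for this call; inactive = not judged a hit on image review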;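 also: cells exposed to compound for three days before fixation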
M1 antagonist: antagonists of rat M1 muscarinic receptor. AID 628, 2007. CHO-M1 cells, Fluo-4 calcium, ACh EC80 antagonist mode; active compounds read low. 64,000 compounds, 3.4% hits. B-score at 10 µM;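 active = calcium fluorescence response, raw or row-and-column corrected B-score, differing from the plate sample mean either way at a set confidence level, mostly lower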
Target sequence (P08482 whole entry, looked up): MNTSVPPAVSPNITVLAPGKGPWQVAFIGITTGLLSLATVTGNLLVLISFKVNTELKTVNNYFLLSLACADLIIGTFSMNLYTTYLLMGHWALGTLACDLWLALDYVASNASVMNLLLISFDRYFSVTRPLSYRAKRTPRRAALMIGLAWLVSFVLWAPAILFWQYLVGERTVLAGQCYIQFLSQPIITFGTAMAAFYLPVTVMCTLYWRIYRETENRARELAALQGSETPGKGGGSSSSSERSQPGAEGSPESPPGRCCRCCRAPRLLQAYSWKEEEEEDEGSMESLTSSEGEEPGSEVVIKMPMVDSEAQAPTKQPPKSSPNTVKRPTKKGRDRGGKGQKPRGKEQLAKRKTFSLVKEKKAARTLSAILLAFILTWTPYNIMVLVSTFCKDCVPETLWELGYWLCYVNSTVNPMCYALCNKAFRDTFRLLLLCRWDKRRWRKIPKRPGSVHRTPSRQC
M1 ag: M1 muscarinic receptor agonists, primary screen, CHO-M1 cells, Fluo-4 calcium, agonist mode. Muscarinic acetylcholine receptor M1. Fluo-4 calcium fluorescence; active compounds read high. B-score at 10 µM. 64,000 compounds, 3% hits;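 active = fluorescence rise, raw or as B-score row- and column-corrected plate score, outside the 99.7% band of its plate's samples, either direction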
RORa activator: activators of orphan receptor RORA, primary screen, cell-based, luminescence. 65,000 compounds, 1.5% hits. Nuclear receptor ROR-alpha (Homo sapiens), P35398. CHO-K1 Gal4-RORA LBD luciferase reporter; percent increase over mock-subtracted basal signal. activation, % at 10 µM;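 active = activation above the mean of all tested compounds plus 3 SD, cut at about 49% in these data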
M1 agonist conf: rat M1 muscarinic receptor agonists, confirmation, CHO-M1 cells, Fluo-4 calcium, duplicate retest | 1,700 compounds, 19% hits | AID 1488, 2009 | fluorescence change (max-min) at 10 µM | Fluo-4 calcium fluorescence, agonist mode; actives lie on both sides | shares compounds with M1 ag;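 active = fluorescence change differs from the solvent-only DMSO control mean at a set confidence level in both duplicate runs; inconclusive = differs from solvent-only control mean in just one of two runs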;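 also: an EC20 dose of acetylcholine follows compound addition during the same imaging run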
M4 agonist ctr: agonist activity at rat M4 receptor, confirmation, counter-screen for M1 allosteric modulator project, cell-based, agonist mode. 1,700 compounds, 9% hits. CHO M4/Gqi5 cells, Fluo-4 calcium fluorescence; actives lie on both sides. fluorescence change (max-min) at 10 µM. shares compounds with M1 ag;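 active = fluorescence change differing from the plate's solvent-only control wells at 99.7% confidence in both duplicates, whether higher or lower; inconclusive = differs from solvent controls in only one of two duplicates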
M1 antag conf: rat M1 muscarinic receptor antagonists, confirmation, CHO cells, Fluo-4 calcium, duplicate; shares compounds with M1 antagonist; ACh EC80 antagonism; active compounds read low; calcium response (max-min fluorescence) at 10 µM; 1,700 compounds, 43% hits; AID 677, 2007;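 active = calcium response below the same-plate mean of wells given acetylcholine alone at its 80%-effect dose, minus 3 SD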
mGluR4 antag: human mGluR4 response to M1 antagonist hits, M1 allosteric modulator project, cell-based, antagonist mode, secondary assay 1; shares compounds with M1 antagonist; CHO-mGluR4 calcium flux, Fluo-4 fluorescence, glutamate EC80; active compounds read low; fluorescence response (max-min) at 10 µM; 1,700 compounds, 0.9% hits; AID 678, 2007;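 active = fluorescence response below the plate's average for near-maximal glutamate wells, less 3 SD of those wells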;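 also: raw unnormalized fluorescence span taken in the window right after glutamate addition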
D1 mod confirm: D1 receptor positive allosteric modulators, retest, confirmation, cell-based, HEK293 D1, CRE-luciferase, duplicate; dopamine EC30 potentiation; active compounds read high; shares compounds with D1 allo mod; AID 642, 2007; luminescence at 10 µM; 2,200 compounds, 88% hits;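 active = luminescence in either of two replicates above the same-plate mean plus 3 SD of the low-dose dopamine control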
D1 no dopamine: D1 receptor agonism without dopamine, confirmation, mechanism study for D1 allosteric modulator project, cell-based, HEK293 D1, CRE-luciferase, secondary assay 1; luminescence at 10 µM; shares compounds with D1 allo mod; luminescence, no dopamine; active compounds read high; 1,900 compounds, 0.8% hits; in the data active = luminescence above about 3900
Isoprot counter: counter-screen for D1 modulators: isoproterenol response in HEK293 cells; HEK293 D1 CRE-luciferase, isoproterenol EC30 counter-screen; calls only at 10 µM; 2,200 compounds, 63% hits; shares compounds with D1 allo mod;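 active = luminescence in either replicate above plate mean of wells with a partly effective reference agonist dose plus 3 SD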;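 also: isoproterenol raises cAMP through native beta-adrenoceptor Gs so signal bypasses D1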
Each line names hits and unclear results; the compound was inactive in the other large screens (follow-up assays come after a bar, where shown).

COC(=O)c1cccc(S(=O)(=O)N2CCC(NC(=O)NC34CC5CC(CC(C5)C3)C4)CC2)c1	D1 allo mod 4.6, M1 ag 3.8 | M1 agonist conf inconclusive | M4 agonist ctr inactive | D1 mod confirm 11624 | D1 no dopamine inactive | Isoprot counter inactive
CCOc1ccc(N=Cc2c(O)cc(C)oc2=O)cc1	M1 antagonist -10.4, M1 ag -3.45 | M1 agonist conf inactive | M4 agonist ctr inconclusive | M1 antag conf inactive | mGluR4 antag inactive
NC(=O)CSc1nc2scc(-c3ccco3)c2c(=O)n1-c1ccccc1	D1 allo mod 3.4, M1 ag 4.3 | M1 agonist conf inconclusive | M4 agonist ctr inactive | D1 mod confirm 10400 | Isoprot counter inactive
O=C(NCc1ccco1)c1cc(-c2cccnc2)nc2ccccc12	none (no result: Htt clearance)
CC(C)COC(=O)C(C#N)c1nc2ccccc2nc1N1CCN(Cc2ccccc2)CC1 (configuration not stated)	M1 antagonist -1.32, M1 ag -2.29 | M1 agonist conf inactive | M4 agonist ctr inactive | M1 antag conf inactive | mGluR4 antag inactive
COC(=O)c1ccc(C(=O)OC)c(NC(=O)COC(=O)C23CC4CC(CC(O)(C4)C2)C3)c1	D1 allo mod 3.1, M1 ag 5.3 | M1 agonist conf inactive | M4 agonist ctr inactive | D1 mod confirm 5580 | D1 no dopamine inactive | Isoprot counter inactive
Cc1ccc(C(=O)CNc2nc3c(c(=O)[nH]c(=O)n3C)n2Cc2ccccc2)cc1	none
COc1ccc(CN2C(=O)c3cccnc3C2Nc2cc(Cl)ccc2OC)cc1 (configuration not stated)	D1 allo mod 12, M1 ag 4.8 (no result: Htt clearance) | M1 agonist conf inactive | M4 agonist ctr inactive | D1 mod confirm 26704 | D1 no dopamine inactive | Isoprot counter active
CCOC(=O)c1sc2nc(SCC#N)n(CCCN3CCCC3=O)c(=O)c2c1C	none
O=C1c2ccccc2-c2onc3ccc(NCCCn4ccnc4)c1c23	D1 allo mod 3.9, M1 antagonist -11, M1 ag 97 (no result: Htt clearance) | M1 agonist conf inactive | M4 agonist ctr inactive | D1 mod confirm 11264 | D1 no dopamine inactive | Isoprot counter inactive
Cc1c(C#N)c2ncnc(-c3ccccc3)c2n1-c1ccccc1	none
CCc1nn(-c2cc(Cl)ccc2OC)c2c1C(=O)CCC2	none (no result: D1 allo mod)
Cc1cc2n(n1)C(c1ccccc1Cl)Nc1ccccc1-2 (configuration not stated)	D1 allo mod 14, M1 ag 2.5 (no result: Htt clearance) | M1 agonist conf inactive | M4 agonist ctr inactive | D1 mod confirm 16788 | D1 no dopamine inactive | Isoprot counter active
CC(=O)Nc1nc2n(n1)C(c1ccccc1)C=C(c1ccccc1)N2 (configuration not stated)	D1 allo mod 3.4, M1 ag 20 | M1 agonist conf 132 | M4 agonist ctr inactive | D1 mod confirm 6792 | D1 no dopamine inactive | Isoprot counter inactive
CCOc1nc(NCCc2ccc(OC)c(OC)c2)nc(NC(C)(C)CO)n1	D1 allo mod 3.2, M1 ag 2.1 (no result: Htt clearance) | M1 agonist conf inconclusive | M4 agonist ctr inactive | D1 mod confirm 9808 | D1 no dopamine inactive | Isoprot counter inactive
CCC(OC(=O)CC1Sc2ccccc2NC1=O)C(=O)NCC1CCCO1 (configuration not stated)	none
CCCn1c(SCC(=O)Nc2nccs2)nnc1-c1cccnc1	none
Cc1ccccc1-c1nnc(-c2ccccc2C)o1	none (no result: D1 allo mod, SF-1 act, M1 antagonist, M1 ag, RORa activator)
Cc1ccc(S(=O)(=O)N2CCN(S(=O)(=O)c3ccc(C)cc3)C2)cc1	none (no result: D1 allo mod, SF-1 act, M1 antagonist, M1 ag, RORa activator)
CCOC(=O)C(=O)Nc1nnc(Cc2ccc(OC)c(OC)c2)s1	none (no result: D1 allo mod, SF-1 act, M1 antagonist, M1 ag, RORa activator)
O=C(Nc1ccc(Cl)c(Cl)c1)c1ccncc1	none (no result: SF-1 act, Htt clearance, RORa activator)
CCOC(=O)c1c(C)oc2c1c(C=NCc1ccccn1)c(O)c1ccccc12	D1 allo mod 4.2, M1 ag 7.1 (no result: Htt clearance) | M1 agonist conf inactive | M4 agonist ctr inactive | D1 mod confirm 12568 | D1 no dopamine inactive | Isoprot counter inactive
O=C(OCCN1C(=O)c2ccccc2C1=O)c1cc(S(=O)(=O)N2CCOCC2)ccc1Cl	D1 allo mod 3.4, M1 ag 3.7 (no result: Htt clearance) | M1 agonist conf inactive | M4 agonist ctr inactive | D1 mod confirm 9076 | D1 no dopamine inactive | Isoprot counter active
CCCOC(=O)NC(CC)COC(=O)Nc1cc(C)ccc1C (configuration not stated)	none (no result: Htt clearance)
CC1Cc2ccccc2N1C(=O)c1ccc2snnc2c1 (configuration not stated)	D1 allo mod 15, M1 ag 7.5 (no result: Htt clearance) | M1 agonist conf inactive | M4 agonist ctr inconclusive | D1 mod confirm 13280 | D1 no dopamine inactive | Isoprot counter active
